Consider 17 compounds from ChEMBL document CHEMBL4387756, “Discovery of DC_H31 as potential mutant IDH1 inhibitor through NADPH-based high throughput screening” (Bioorg Med Chem, 2019).

For orientation: IC50 means the concentration at which inhibition is half-maximal. For orientation: Kd means the constant that tells how readily two partners part at equilibrium.

For experiment [1], the target named is T1, Isocitrate dehydrogenase [NADP] cytoplasmic (Homo sapiens, UniProt O75874). As to the kind of experiment: Inhibition of N-terminal 6-His-tagged wild type IDH1 (unknown origin) expressed in Escherichia coli BL21 cells using alpha-KG as substrate in presence of NADPH incubated for 40 mins by fluorescence assay.
The target of experiment [2] is T2, Isocitrate dehydrogenase [NADP] cytoplasmic (Homo sapiens, UniProt O75874, R132C). As to the kind of experiment: Inhibition of N-terminal 6-His-tagged IDH1 R132C mutant (unknown origin) expressed in Escherichia coli BL21 cells using alpha-KG as substrate in presence of NADPH incubated for 40 mins by fluorescence assay. Put shortly:
(§1)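 His-tagged-free description: E. coli BL21 expressed, affinity-purified enzyme, 100 nmol/L R132H or 20 nmol/L R132C. Remaining NADPH was read by fluorescence (ex 355/em 460 nm). Dose-response started at 50 µmol/L, seven dilution steps. IC50 is the mean of three determinations.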

Experiment [3] has as its target T3, Isocitrate dehydrogenase [NADP] cytoplasmic (Homo sapiens, UniProt O75874, R132H). As to the kind of experiment: Inhibition of N-terminal 6-His-tagged IDH1 R132H mutant (unknown origin) expressed in Escherichia coli BL21 cells using alpha-KG as substrate in presence of NADPH incubated for 40 mins by fluorescence assay. A digest of the protocol:
as §1

In another experiment the test system is U-87 MG. As to the kind of experiment: Antiproliferation activity against human U87MG cells assessed as reduction in cell viability after 72 hrs by Cell Titer-Glo luminescent assay. The format is functional, cell-based, U-87MG ATCC. Put shortly:
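HT1080 (endogenous IDH1-R132C) and U-87 MG cells kept in DMEM with 10% FBS and 1% penicillin/streptomycin at 37 °C, 5% CO2. Cells were seeded in 96-well plates and, after attachment, exposed to a concentration range for 72 h in triplicate with matched DMSO control. Viable fraction was read by CellTiter-Glo luminescence. IC50 came from a nonlinear curve fit.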

For experiment [4], the target named is T3, Isocitrate dehydrogenase [NADP] cytoplasmic. The experiment is described as follows: Binding affinity to N-terminal 6-His-tagged IDH1 R132H mutant (unknown origin) expressed in BL21 cells assessed as equilibrium dissociation constant by SPR assay. Put shortly: (§2)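 Assay ran on a Biacore T200 at 25 °C in HBS (10 mmol/L HEPES pH 7.4, 150 mmol/L NaCl, 0.1% DMSO). Bacterially expressed, affinity-purified protein was diluted in 10 mmol/L sodium acetate and amine-coupled to a CM5 chip. Analyte ranged 25–0.78 µmol/L for R132H/C and 50–1.56 µmol/L for WT, flowed at 30 µL/min. Association 120 s, dissociation 150 s. KD from a steady-state model.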

The next experiment relates to HT-1080. The experiment is described as follows: Antiproliferation activity against human HT1080 cells assessed as reduction in cell viability after 72 hrs by Cell Titer-Glo luminescent assay. Conditions: HT-1080, 72 h. On the technique in general: ATP-based viability assays read luminescence as a measure of living cells.
The nature of experiment [5]: Selectivity ratio of IC50 for human HT1080 cells to IC50 for human U87MG cells. The format is functional.
Experiment [6] addresses T2, Isocitrate dehydrogenase [NADP] cytoplasmic. As to the kind of experiment: Binding affinity to N-terminal 6-His-tagged IDH1 R132C mutant (unknown origin) expressed in BL21 cells assessed as equilibrium dissociation constant by SPR assay. A digest of the protocol: as §2
Experiment [7] deals with T1, Isocitrate dehydrogenase [NADP] cytoplasmic. The experiment is described as follows: Binding affinity to N-terminal 6-His-tagged wild type IDH1 (unknown origin) expressed in BL21 cells assessed as equilibrium dissociation constant by SPR assay. A digest of the protocol: as §2
For orientation: SPR reads the build-up and loss of mass on a sensor chip optically.

The test system of experiment [8] is Isocitrate dehydrogenase [NADP] cytoplasmic (Homo sapiens), O75874 [R132C]. As to the kind of experiment: Inhibition of IDH1 R132C mutant in human HT1080 cells assessed as induction of differentiation by measuring increase in GFAP protein expression after at 0.125 to 1 umol/L 6 days by Western blot analysis. Format: cell-based. Put shortly: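 HT1080 cells in 6-well plates received indicated concentrations or DMSO for 6 days after attachment. BCA-quantified lysates were resolved on 12% SDS-PAGE and transferred to nitrocellulose. Membranes were blocked in 5% milk, probed overnight at 4 °C with anti-GFAP and anti-GAPDH, then with HRP secondary for 2 h, and detected by ECL.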
Background: In western blotting, separated proteins are transferred to a membrane and probed.

Experiment [9] shares this test system. The experiment is described as follows: Inhibition of IDH1 R132C mutant in human HT1080 cells assessed as induction of differentiation by measuring decrease in SOX2 mRNA expression at 1 umol/L after 6 days by qRT-PCR analysis. The format is cell-based. A digest of the protocol:
(§3)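 HT1080 cells in 6-well plates were exposed to 1 µmol/L compound or DMSO for 6 days. RNA was extracted with Trizol, reverse transcribed, and SOX2 and GFAP expression measured by SYBR Green real-time PCR. Values are mean ±SD of three replicates.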

For experiment [10] the test system is unchanged. As to the kind of experiment: Inhibition of IDH1 R132C mutant in human HT1080 cells assessed as induction of differentiation by measuring increase in GFAP mRNA expression at 1 umol/L after 6 days by qRT-PCR analysis. Format: cell-based. A digest of the protocol: as §3

Each structure is given as a SMILES string. Active and inactive are the calls of the source. The rule behind the calls is not given here. Some results are limits rather than exact numbers.

T3 sequence (O75874 2-414 R132H limits assumed): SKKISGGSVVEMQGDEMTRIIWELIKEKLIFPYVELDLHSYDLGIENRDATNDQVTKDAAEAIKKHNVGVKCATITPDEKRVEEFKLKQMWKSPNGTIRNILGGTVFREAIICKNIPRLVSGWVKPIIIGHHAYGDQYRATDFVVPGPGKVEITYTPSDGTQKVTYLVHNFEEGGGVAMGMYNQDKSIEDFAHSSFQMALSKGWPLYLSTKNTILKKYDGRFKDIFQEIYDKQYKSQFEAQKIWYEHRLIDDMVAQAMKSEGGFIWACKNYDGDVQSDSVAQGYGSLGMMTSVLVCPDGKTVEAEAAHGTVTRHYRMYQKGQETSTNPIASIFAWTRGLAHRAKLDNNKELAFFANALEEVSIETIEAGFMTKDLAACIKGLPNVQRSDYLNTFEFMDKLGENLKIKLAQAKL
T1 sequence (O75874 whole entry): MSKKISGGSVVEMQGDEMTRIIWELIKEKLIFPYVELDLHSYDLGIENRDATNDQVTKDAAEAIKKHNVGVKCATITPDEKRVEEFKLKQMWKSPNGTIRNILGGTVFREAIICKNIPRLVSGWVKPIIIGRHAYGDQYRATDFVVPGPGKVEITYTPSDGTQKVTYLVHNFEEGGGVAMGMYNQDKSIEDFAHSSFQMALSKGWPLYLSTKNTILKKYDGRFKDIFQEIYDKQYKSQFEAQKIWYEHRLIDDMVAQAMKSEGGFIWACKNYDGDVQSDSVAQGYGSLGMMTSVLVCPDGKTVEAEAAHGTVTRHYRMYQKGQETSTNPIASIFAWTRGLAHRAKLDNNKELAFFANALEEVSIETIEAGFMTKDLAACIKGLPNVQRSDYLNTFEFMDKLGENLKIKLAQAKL
T2 sequence (O75874 2-414 R132C limits assumed): as the sequence (O75874 2-414 R132H limits assumed) above, with H131C counted along it
Isocitrate dehydrogenase [NADP] cytoplasmic (Homo sapiens), O75874 [R132C], sequence (O75874 whole entry R132C): as the sequence (O75874 whole entry) above, with R132C counted along it

Turning to `CC(C)(C)c1cc(C(c2ccccn2)N2CCN(C3CCCCC3)CC2)cc(C(C)(C)C)c1O` (stereo not drawn), the IC50 in experiment [1], in experiment [2] and in experiment [3] was over 50 µM each time.
With `CC(C)(C)c1cc(C(SC2CCCCC2)c2ccccn2)cc(C(C)(C)C)c1O` (stereo not drawn), the IC50 in experiment [1], in experiment [2] and in experiment [3] was over 50 µM in each case.
Consider `CN1CCN(C(c2cc(C(C)(C)C)cc(C(C)(C)C)c2)c2ccccn2)CC1` (stereo not drawn), for which the IC50 in [1], in [2] and in experiment [3] was over 50 µM each time.
Consider `CN1CCN(C(c2cc(C(C)(C)C)c(O)c(C(C)(C)C)c2)c2ccccn2)CC1` (stereo not drawn), for which the IC50 in [1] turned out to be 50 µM; in experiment [2] it was 4.9 µM; in experiment [3], 3 µM.
As for `CC(C)(C)c1cc(C(OC2CCCCC2)c2ccccn2)cc(C(C)(C)C)c1O` (stereo not drawn), the half-inhibitory concentration (IC50) in [1], in experiment [2] and in [3] was over 50 µM each time.
As for `Cc1ccccc1C(C(=O)NC1CCCCC1)N(C(=O)Cn1ccnc1C)c1cccc(F)c1` (stereo not drawn), the IC50 in experiment [3] worked out at 0.082 µM.
In the case of `CC(C)(C)c1cc(C(c2ccccn2)N2CCOCC2)cc(C(C)(C)C)c1` (stereo not drawn), the IC50 in [1], in experiment [2] and in experiment [3] was over 50 µM each time.
Turning to `CC(C)(C)c1cc(C(c2ccccn2)N2CCN(C(C)(C)C)CC2)cc(C(C)(C)C)c1O` (stereo not drawn), the IC50 in experiment [1] is 8.5 µM; in experiment [2] it was 9 µM; in experiment [3], over 50 µM.
Regarding `CCCCN1CCN(C(c2cc(C(C)(C)C)c(O)c(C(C)(C)C)c2)c2ccccn2)CC1` (stereo not drawn), the IC50 in [1] is 12.8 µM; in experiment [2], 9 µM; in experiment [3], over 50 µM.
With `CCN1CCN(C(c2cc(C(C)(C)C)c(O)c(C(C)(C)C)c2)c2ccccn2)CC1` (stereo not drawn), the IC50 in experiment [1] amounted to 6.4 µM; in experiment [2], 4.8 µM; in [3], 12 µM.
In the same order, the values of `CC(C)(C)c1cc(C(c2ccccn2)N2CCN(c3ccccc3)CC2)cc(C(C)(C)C)c1O` (stereo not drawn) are over 50 µM, over 50 µM and over 50 µM.
With `CC(C)(C)c1cc(C(c2ccccn2)N2CCOCC2)cc(C(C)(C)C)c1O` (stereo not drawn), the IC50 was 48.7 µM in the experiment on U-87 MG; 43.7 µM in [1]; 2.7 µM in experiment [2]; 5 µM in the experiment on HT-1080; 0.41 µM in experiment [3]. For the same compound, the equilibrium dissociation constant (Kd) in experiment [4] is 3.8 µM; in [6], 0.72 µM; in [7], over 50 µM. The “Ratio IC50” value in experiment [5] worked out at 10. Besides, the inhibition result in experiment [8], in [9] and in experiment [10] was “Active” throughout.
For the compound `CC(C)N1CCN(C(c2cc(C(C)(C)C)c(O)c(C(C)(C)C)c2)c2ccccn2)CC1` (stereo not drawn), the IC50 in experiment [1] worked out at 3 µM; in experiment [2], 7 µM; in [3], 4.76 µM.
Take `Cc1cccnc1C(c1cc(C(C)(C)C)c(O)c(C(C)(C)C)c1)N1CCOCC1` (stereo not drawn): the IC50 in experiment [1] stood at 0.8 µM; in [2], 4.7 µM; in experiment [3], 20 µM.
In the same order, the values of `CC(C)(C)c1cc(C(c2cccc(F)c2)N2CCOCC2)cc(C(C)(C)C)c1O` (stereo not drawn) are over 50 µM, over 50 µM and over 50 µM.
With `Cc1cccc(C(c2cc(C(C)(C)C)c(O)c(C(C)(C)C)c2)N2CCOCC2)n1` (stereo not drawn), the IC50 in [1], in experiment [2] and in experiment [3] was over 50 µM throughout.
For `CC(C)(C)c1cc(C(c2ccccn2)N2CCN(CC3CC3)CC2)cc(C(C)(C)C)c1O` (stereo not drawn), the IC50 in [1] is 31 µM; in [2], 18 µM; in experiment [3] it was over 50 µM.
